From ChEMBL document CHEMBL1127523, “Design and synthesis of side-chain conformationally restricted phenylalanines and their use for structure-activity studies on tachykinin NK-1 receptor” (J Med Chem, 1994)
Non-standard residues stand in square brackets, D forms with d. Residues, ends and D or L forms follow the SMILES beside them. Gly(9-fluorenyl) = N[C@H](C(=O)O)C1c2ccccc2-c2ccccc21

Key:
Neuromedin-K receptor = molecular target: T1, Neuromedin-K receptor (Rattus norvegicus, UniProt P16177); assay: Concentration required to inhibit the specific binding of [125I]BH-ELE to Neurokinin-3 (NK-3) receptor in rat brain synaptosomes; assay type: subcellular
T1 sequence (P16177 whole entry): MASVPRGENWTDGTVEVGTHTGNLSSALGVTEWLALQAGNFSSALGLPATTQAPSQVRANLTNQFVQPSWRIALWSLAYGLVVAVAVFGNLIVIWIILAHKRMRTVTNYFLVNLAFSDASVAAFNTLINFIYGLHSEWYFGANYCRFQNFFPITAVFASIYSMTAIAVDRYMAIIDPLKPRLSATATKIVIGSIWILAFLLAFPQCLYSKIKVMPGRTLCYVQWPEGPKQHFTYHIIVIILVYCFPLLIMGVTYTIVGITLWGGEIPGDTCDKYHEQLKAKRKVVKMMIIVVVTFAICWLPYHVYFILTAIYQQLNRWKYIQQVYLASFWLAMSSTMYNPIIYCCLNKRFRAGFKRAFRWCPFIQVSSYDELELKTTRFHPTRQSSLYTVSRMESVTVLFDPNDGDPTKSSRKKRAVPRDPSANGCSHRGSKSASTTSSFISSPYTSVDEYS
Method in brief: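 Rat brain synaptosomes in Krebs-Ringer phosphate buffer with BSA, bacitracin and glucose. Incubated 15 min at 20 °C with 40 pM [125I]BHELE and increasing peptide concentrations, gamma counted. Triplicates, two to eight independent experiments; nonspecific binding defined with eledoisin 10⁻⁶ M. IC50 estimated from Hill plots of titration curves.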

Cavia porcellus = species on record: Cavia porcellus; assay: Effective concentration required for its inhibition of nonspecific binding to guinea pig ileal membranes; assay type: functional
Substance-P receptor = Substance-P receptor (Rattus norvegicus, UniProt P14600); assay: Concentration required to inhibit the specific binding of [125I]BH-SP to Neurokinin-1 (NK-1) receptor in rat brain synaptosomes; assay type: subcellular
Substance-K receptor = molecular target: T2, Substance-K receptor (Rattus norvegicus, UniProt P16610); assay: Concentration required to inhibit the specific binding of [3H]NKA to Neurokinin-2 (NK-2) receptor in rat duodenum membranes
T2 sequence (P16610 whole entry): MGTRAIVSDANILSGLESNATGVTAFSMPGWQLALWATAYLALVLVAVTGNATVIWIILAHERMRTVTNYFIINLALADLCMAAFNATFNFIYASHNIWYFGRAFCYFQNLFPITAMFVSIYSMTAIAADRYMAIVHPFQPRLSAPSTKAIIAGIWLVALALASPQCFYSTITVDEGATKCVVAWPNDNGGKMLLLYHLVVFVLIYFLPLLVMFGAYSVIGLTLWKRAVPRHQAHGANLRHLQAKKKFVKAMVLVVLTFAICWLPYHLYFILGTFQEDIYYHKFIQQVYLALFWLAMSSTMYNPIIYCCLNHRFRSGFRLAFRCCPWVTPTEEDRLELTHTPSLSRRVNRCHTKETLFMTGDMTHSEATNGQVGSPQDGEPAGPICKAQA

Sequence of Substance-P receptor (P14600 whole entry): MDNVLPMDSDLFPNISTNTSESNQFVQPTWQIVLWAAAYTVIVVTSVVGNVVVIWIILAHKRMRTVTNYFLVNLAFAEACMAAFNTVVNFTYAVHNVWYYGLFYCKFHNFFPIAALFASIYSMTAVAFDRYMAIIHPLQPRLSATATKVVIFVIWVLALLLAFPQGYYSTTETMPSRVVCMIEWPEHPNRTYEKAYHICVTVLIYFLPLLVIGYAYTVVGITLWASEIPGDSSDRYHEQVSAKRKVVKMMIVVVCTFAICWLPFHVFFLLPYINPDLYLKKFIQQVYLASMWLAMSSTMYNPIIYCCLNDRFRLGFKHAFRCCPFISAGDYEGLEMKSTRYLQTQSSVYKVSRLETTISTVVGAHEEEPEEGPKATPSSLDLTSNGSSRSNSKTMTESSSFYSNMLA

Row | SMILES | IC50 (Neuromedin-K receptor) | EC50 (Cavia porcellus) | IC50 (Substance-P receptor) | IC50 (Substance-K receptor)
1 | CSCC[C@H](NC(=O)[C@H](CC(C)C)NC(=O)CNC(=O)[C@@H](NC(=O)[C@H](Cc1ccccc1)NC(=O)[C@H](CCC(N)=O)NC(=O)[C@H](CCC(N)=O)NC(=O)[C@@H]1CCCN1C(=O)[C@H](CCCCN)NC(=O)[C@@H]1CCCN1C(=O)[C@@H](N)CCCN=C(N)N)C1c2ccccc2-c2ccccc21)C(N)=O |  | 5.7 nM |  | 
2 | CSCC[C@H](NC(=O)[C@H](CC(C)C)NC(=O)CNC(=O)[C@@H](NC(=O)[C@H](Cc1ccccc1)NC(=O)[C@H](CCC(N)=O)NC(=O)[C@H](CCC(N)=O)NC(=O)[C@@H]1CCCN1C(=O)[C@H](CCCCN)NC(=O)[C@@H]1CCCN1C(=O)[C@@H](N)CCCNC(=N)N)C(C)(C)SC)C(N)=O | 170 nM |  | 2.4 nM | 68 nM
3 | CSCC[C@H](NC(=O)[C@H](CC(C)C)NC(=O)CNC(=O)[C@@H](NC(=O)[C@H](Cc1ccccc1)NC(=O)[C@H](CCC(N)=O)NC(=O)[C@H](CCC(N)=O)NC(=O)[C@@H]1CCCN1C(=O)[C@H](CCCCN)NC(=O)[C@@H]1CCCN1C(=O)[C@@H](N)CCCN=C(N)N)[C@@H]1CCc2cc3ccccc3cc21)C(N)=O | 180 nM | 2.8 nM | 28 nM | 57 nM
4 | CSCC[C@H](NC(=O)[C@H](CC(C)C)NC(=O)CNC(=O)[C@H](Cc1ccccc1)NC(=O)[C@@H](NC(=O)[C@H](CCC(N)=O)NC(=O)[C@H](CCC(N)=O)NC(=O)[C@@H]1CCCN1C(=O)[C@H](CCCCN)NC(=O)[C@@H]1CCCN1C(=O)[C@@H](N)CCCN=C(N)N)C1Cc2ccccc2C1)C(N)=O | > 10000 nM | 1300 nM | 2300 nM | 1700 nM
5 | CSCC[C@H](NC(=O)[C@H](CC(C)C)NC(=O)[C@@H]1CCCN1C(=O)[C@@H](NC(=O)[C@H](Cc1ccccc1)NC(=O)[C@H](CCC(N)=O)NC(=O)[C@H](CCC(N)=O)NC(=O)[C@@H]1CCCN1C(=O)[C@H](CCCCN)NC(=O)[C@@H]1CCCN1C(=O)[C@@H](N)CCCN=C(N)N)C1c2ccccc2-c2ccccc21)C(N)=O (H-RPKPQQF[Gly(9-fluorenyl)]PLM-NH2) | 15000 nM | 1.7 nM | 3.3 nM | 1300 nM
6 | CSCC[C@H](NC(=O)[C@H](CC(C)C)NC(=O)[C@@H]1CCCN1C(=O)[C@H](Cc1ccccc1)NC(=O)[C@H](Cc1ccccc1)NC(=O)[C@H](CCC(N)=O)NC(=O)[C@H](CCC(N)=O)NC(=O)[C@@H]1CCCN1C(=O)[C@H](CCCCN)NC(=O)[C@@H]1CCCN1C(=O)[C@@H](N)CCCN=C(N)N)C(N)=O | > 10000 nM | 2 nM | 2.9 nM | > 10000 nM
7 | CSCC[C@H](NC(=O)[C@H](CC(C)C)NC(=O)CNC(=O)[C@@H]1Cc2ccccc2CN1C(=O)[C@H](Cc1ccccc1)NC(=O)[C@H](CCC(N)=O)NC(=O)[C@H](CCC(N)=O)NC(=O)[C@@H]1CCCN1C(=O)[C@H](CCCCN)NC(=O)[C@@H]1CCCN1C(=O)[C@@H](N)CCCN=C(N)N)C(N)=O | 20000 nM |  | 1200 nM | 18000 nM
8 | CSCC[C@H](NC(=O)[C@H](CC(C)C)NC(=O)CNC(=O)[C@H](Cc1ccccc1)NC(=O)[C@@H](NC(=O)[C@H](CCC(N)=O)NC(=O)[C@H](CCC(N)=O)NC(=O)[C@@H]1CCCN1C(=O)[C@H](CCCCN)NC(=O)[C@@H]1CCCN1C(=O)[C@@H](N)CCCN=C(N)N)[C@H]1CCc2ccccc21)C(N)=O | 2200 nM | 1.2 nM | 3.1 nM | 380 nM
9 | CSCC[C@H](NC(=O)[C@H](CC(C)C)NC(=O)CNC(=O)[C@@H](NC(=O)[C@H](Cc1ccccc1)NC(=O)[C@H](CCC(N)=O)NC(=O)[C@H](CCC(N)=O)NC(=O)[C@@H]1CCCN1C(=O)[C@H](CCCCN)NC(=O)[C@@H]1CCCN1C(=O)[C@@H](N)CCCN=C(N)N)C(C)(C)S(C)(=O)=O)C(N)=O | 190 nM | 1.1 nM | 7.84 nM | 160 nM
10 | CSCC[C@H](NC(=O)[C@H](CC(C)C)NC(=O)CNC(=O)[C@H](Cc1ccccc1)NC(=O)/C(=C/c1ccccc1)NC(=O)[C@H](CCC(N)=O)NC(=O)[C@H](CCC(N)=O)NC(=O)[C@@H]1CCCN1C(=O)[C@H](CCCCN)NC(=O)[C@@H]1CCCN1C(=O)[C@@H](N)CCCN=C(N)N)C(N)=O | > 10000 nM | 3100 nM |  | 4900 nM
11 | CSCC[C@H](NC(=O)[C@H](CC(C)C)NC(=O)CNC(=O)[C@H](Cc1ccccc1)NC(=O)[C@@H]1Cc2ccccc2CN1C(=O)[C@H](CCC(N)=O)NC(=O)[C@H](CCC(N)=O)NC(=O)[C@@H]1CCCN1C(=O)[C@H](CCCCN)NC(=O)[C@@H]1CCCN1C(=O)[C@@H](N)CCCN=C(N)N)C(N)=O | 1900 nM |  | 2400 nM | 520 nM
12 | CSCC[C@H](NC(=O)[C@H](CC(C)C)NC(=O)CNC(=O)[C@H](Cc1ccccc1)NC(=O)/C(=C\c1ccccc1)NC(=O)[C@H](CCC(N)=O)NC(=O)[C@H](CCC(N)=O)NC(=O)[C@@H]1CCCN1C(=O)[C@H](CCCCN)NC(=O)[C@@H]1CCCN1C(=O)[C@@H](N)CCCN=C(N)N)C(N)=O | 11700 nM | 8.4 nM |  | 950 nM
13 | CSCC[C@H](NC(=O)[C@H](CC(C)C)NC(=O)CNC(=O)[C@@H](NC(=O)[C@H](Cc1ccccc1)NC(=O)[C@H](CCC(N)=O)NC(=O)[C@H](CCC(N)=O)NC(=O)[C@@H]1CCCN1C(=O)[C@H](CCCCN)NC(=O)[C@@H]1CCCN1C(=O)[C@@H](N)CCCN=C(N)N)C(C)(C)SC)C(N)=O |  | 1.7 nM |  | 

Second part, the compound after the results:

Row | IC50 (Neuromedin-K receptor) | EC50 (Cavia porcellus) | IC50 (Substance-P receptor) | IC50 (Substance-K receptor) | SMILES
14 | 130 nM |  |  |  | CSCC[C@H](NC(=O)[C@H](CC(C)C)NC(=O)CNC(=O)[C@H](Cc1ccccc1)NC(=O)[C@H](Cc1ccccc1)NC(=O)[C@H](CCC(N)=O)NC(=O)[C@H](CCC(N)=O)NC(=O)[C@@H]1CCCN1C(=O)[C@H](CCCCN)NC(=O)[C@@H]1CCCN1C(=O)[C@@H](N)CCCN=C(N)N)C(N)=O [SUBSTANCE P]
15 | 17000 nM |  | 1300 nM | 3600 nM | CSCC[C@H](NC(=O)[C@H](CC(C)C)NC(=O)CNC(=O)[C@H](Cc1ccccc1)NC(=O)[C@@H](NC(=O)[C@H](CCC(N)=O)NC(=O)[C@H](CCC(N)=O)NC(=O)[C@@H]1CCCN1C(=O)[C@H](CCCCN)NC(=O)[C@@H]1CCCN1C(=O)[C@@H](N)CCCNC(=N)N)C(c1ccccc1)c1ccccc1)C(N)=O
16 | 7400 nM |  | 2700 nM |  | CSCC[C@H](NC(=O)[C@H](CC(C)C)NC(=O)CNC(=O)[C@H](Cc1ccccc1)NC(=O)[C@H](CCSC)NC(=O)[C@H](CCC(N)=O)NC(=O)[C@H](CCC(N)=O)NC(=O)[C@@H]1CCCN1C(=O)[C@H](CCCCN)NC(=O)[C@@H]1CCCN1C(=O)[C@@H](N)CCCNC(=N)N)C(N)=O
17 | 91 nM |  | 2.5 nM | 41 nM | CSCC[C@H](NC(=O)[C@H](CC(C)C)NC(=O)CNC(=O)[C@@H](NC(=O)[C@H](Cc1ccccc1)NC(=O)[C@H](CCC(N)=O)NC(=O)[C@H](CCC(N)=O)NC(=O)[C@@H]1CCCN1C(=O)[C@H](CCCCN)NC(=O)[C@@H]1CCCN1C(=O)[C@@H](N)CCCNC(=N)N)C1c2ccccc2-c2ccccc21)C(N)=O
18 |  | 226 nM |  |  | CSCC[C@H](NC(=O)[C@H](CC(C)C)NC(=O)CNC(=O)[C@H](Cc1ccccc1)NC(=O)[C@@H](NC(=O)[C@H](CCC(N)=O)NC(=O)[C@H](CCC(N)=O)NC(=O)[C@@H]1CCCN1C(=O)[C@H](CCCCN)NC(=O)[C@@H]1CCCN1C(=O)[C@@H](N)CCCN=C(N)N)C(c1ccccc1)c1ccccc1)C(N)=O
19 | 110 nM |  | 0.6 nM | 29 nM | CSCC[C@H](NC(=O)[C@H](CC(C)C)NC(=O)CNC(=O)[C@@H](NC(=O)[C@H](Cc1ccccc1)NC(=O)[C@H](CCC(N)=O)NC(=O)[C@H](CCC(N)=O)NC(=O)[C@@H]1CCCN1C(=O)[C@H](CCCCN)NC(=O)[C@@H]1CCCN1C(=O)[C@@H](N)CCCNC(=N)N)[C@H]1CCc2cc3ccccc3cc21)C(N)=O
20 | 2200 nM |  | 500 nM | 670 nM | CSCC[C@H](NC(=O)[C@H](CC(C)C)NC(=O)CNC(=O)[C@@H](NC(=O)[C@H](Cc1ccccc1)NC(=O)[C@H](CCC(N)=O)NC(=O)[C@H](CCC(N)=O)NC(=O)[C@@H]1CCCN1C(=O)[C@H](CCCCN)NC(=O)[C@@H]1CCCN1C(=O)[C@@H](N)CCCNC(=N)N)C(c1ccccc1)c1ccccc1)C(N)=O
21 | 1200 nM |  | 18 nM |  | CSCC[C@H](NC(=O)[C@H](CC(C)C)NC(=O)CNC(=O)[C@H](CCSC)NC(=O)[C@H](Cc1ccccc1)NC(=O)[C@H](CCC(N)=O)NC(=O)[C@H](CCC(N)=O)NC(=O)[C@@H]1CCCN1C(=O)[C@H](CCCCN)NC(=O)[C@@H]1CCCN1C(=O)[C@@H](N)CCCNC(=N)N)C(N)=O
